pIC50: −log10 of the molar value. Calls of active or inactive are those of the source. The rule behind the calls is not given here.
Key:
MCF7 [1] = test: Cytotoxicity against human MCF7 cells at 50 uM after 48 hrs by SRB assay; assay type: functional; details: MCF7, 48 h, read-out: GI
DU-145 [2] = test: Cytotoxicity against human DU145 cells at 30 uM after 48 hrs by SRB assay; assay type: functional; details: DU-145, 48 h, read-out: GI
SF-295 [3] = test: Cytotoxicity against human SF295 cells after 48 hrs by SRB assay; assay type: functional, cell-based; details: SF-295, 48 h
SF-295 [4] = test: Cytotoxicity against human SF295 cells at 10 uM after 48 hrs by SRB assay; assay type: functional; details: SF-295, 48 h, read-out: GI
HL-60 [5] = test: Induction of apoptosis in human HL60 cells assessed as DNA ladder formation after 24 hrs by DNA agarose gel electrophoresis; assay type: functional
Summary of the method: (§1)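 DNA fragmentation assay in HL-60 cells (2 × 10⁶ cells/well) or CV-1 cells, treated for 24 h. Cells were lysed in Tris–HCl pH 8.0/NaCl/EDTA/Triton X-100 with proteinase K (200 µg/mL) at 50 °C for 1 h, then DNase-free RNase for 90 min. DNA was phenol:chloroform extracted and ethanol precipitated. Gels were 1% agarose in TAE at 80 V for 1.5 h. Camptothecin (5 µM, 6 h) served as positive control in HL-60.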

HCT-15 [6] = test: Cytotoxicity against human HCT15 cells at 30 uM after 48 hrs by SRB assay; assay type: functional; details: HCT-15, 48 h, read-out: GI
HEp-2 [7] = test: Cytotoxicity against human Hep2 cells at 30 uM after 48 hrs by SRB assay; assay type: functional; details: HEp-2, 48 h, read-out: GI
THP-1 [8] = test: Cytotoxicity against human THP1 cells at 10 uM after 48 hrs by SRB assay; assay type: functional; details: THP-1, 48 h, read-out: GI
A549 [9] = test: Cytotoxicity against human A549 cells at 30 uM after 48 hrs by SRB assay; assay type: functional; details: A549, 48 h, read-out: GI
DU-145 [10] = test: Cytotoxicity against human DU145 cells after 48 hrs by SRB assay; assay type: functional, cell-based; details: DU-145, 48 h
HL-60 [11] = test: Cytotoxicity against human HL60 cells after 48 hrs by SRB assay; assay type: functional, cell-based; details: HL-60, 48 h
HL-60 [12] = test: Cytotoxicity against human HL60 cells at 10 uM after 48 hrs by SRB assay; assay type: functional; details: HL-60, 48 h, read-out: GI
A549 [13] = test: Cytotoxicity against human A549 cells at 10 uM after 48 hrs by SRB assay; assay type: functional; details: A549, 48 h, read-out: GI
HCT-15 [14] = test: Cytotoxicity against human HCT15 cells after 48 hrs by SRB assay; assay type: functional, cell-based; details: HCT-15, 48 h
MCF7 [15] = test: Cytotoxicity against human MCF7 cells after 48 hrs by SRB assay; assay type: functional, cell-based; details: MCF7, 48 h
SF-295 [16] = test: Cytotoxicity against human SF295 cells at 50 uM after 48 hrs by SRB assay; assay type: functional; details: SF-295, 48 h, read-out: GI
THP-1 [17] = test: Cytotoxicity against human THP1 cells after 48 hrs by SRB assay; assay type: functional, cell-based; details: THP-1, 48 h
THP-1 [18] = test: Inhibition of cell invasion in human THP1 cells at 1 to 30 uM after 24 hrs by wound-healing assay; assay type: functional, cell-based
Summary of the method: (§2)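 THP-1 monolayers (3×10⁵ cells/mL/well) were scratched with a pipette tip and washed three times with PBS. Test samples were added for 24 h, then fresh medium was added until the control wound healed. Wounds were imaged with a 10× objective at 0 h and 24 h. Migration was quantified as the distance between wound edges.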

HEp-2 [19] = test: Cytotoxicity against human Hep2 cells after 48 hrs by SRB assay; assay type: functional, cell-based; details: HEp-2, 48 h
DU-145 [20] = test: Cytotoxicity against human DU145 cells at 10 uM after 48 hrs by SRB assay; assay type: functional; details: DU-145, 48 h, read-out: GI
PC-3 [21] = test: Cytotoxicity against human PC3 cells after 48 hrs by SRB assay; assay type: functional, cell-based; details: PC-3, 48 h
DU-145 [22] = test: Cytotoxicity against human DU145 cells at 50 uM after 48 hrs by SRB assay; assay type: functional; details: DU-145, 48 h, read-out: GI
HEp-2 [23] = test: Cytotoxicity against human Hep2 cells at 50 uM after 48 hrs by SRB assay; assay type: functional; details: HEp-2, 48 h, read-out: GI
MCF7 [24] = test: Cytotoxicity against human MCF7 cells at 30 uM after 48 hrs by SRB assay; assay type: functional; details: MCF7, 48 h, read-out: GI
HL-60 [25] = test: Cytotoxicity against human HL60 cells at 30 uM after 48 hrs by SRB assay; assay type: functional; details: HL-60, 48 h, read-out: GI
THP-1 [26] = test: Cytotoxicity against human THP1 cells at 50 uM after 48 hrs by SRB assay; assay type: functional; details: THP-1, 48 h, read-out: GI
PC-3 [27] = test: Cytotoxicity against human PC3 cells at 10 uM after 48 hrs by SRB assay; assay type: functional; details: PC-3, 48 h, read-out: GI
HL-60 [28] = test: Cytotoxicity against human HL60 cells at 50 uM after 48 hrs by SRB assay; assay type: functional; details: HL-60, 48 h, read-out: GI
THP-1 [29] = test: Cytotoxicity against human THP1 cells at 30 uM after 48 hrs by SRB assay; assay type: functional; details: THP-1, 48 h, read-out: GI
MCF7 [30] = test: Cytotoxicity against human MCF7 cells at 10 uM after 48 hrs by SRB assay; assay type: functional; details: MCF7, 48 h, read-out: GI
HL-60 [31] = test: Induction of apoptosis in human HL60 cells assessed as change in mitochondrial membrane potential after 24 hrs using rhodamine-123 staining by fluorescence based confocal microscopy analysis; assay type: functional, cell-based
Summary of the method: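 HL-60 cells (6 × 10⁴/mL/well) were treated for 24 h. Rhodamine-123 (1 µM) was added in serum-free medium 30 min before the end, in the dark. Cells were then washed and resuspended in PBS. Fluorescence loss was viewed by confocal microscopy with 488 nm laser excitation. Each experiment was done twice.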

HL-60 [32] = test: Induction of apoptosis in human HL60 cells assessed as DNA ladder formation at 20 to 30 uM after 24 hrs by DNA agarose gel electrophoresis; assay type: functional, cell-based; summary of the method: as §1
PC-3 [33] = test: Cytotoxicity against human PC3 cells at 50 uM after 48 hrs by SRB assay; assay type: functional; details: PC-3, 48 h, read-out: GI
THP-1 [34] = test: Inhibition of colony formation in human THP1 cells using crystal violet staining after 24 hrs by clonogenic assay; assay type: functional, cell-based
Summary of the method: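 THP-1 cells from log-phase culture were plated at clonogenic dilution. After 24 h they were treated for 24 h, then incubated for at least six potential divisions (colonies >50 cells). Colonies were fixed and stained with 6% glutaraldehyde plus 0.5% crystal violet for 30 min, washed with water and air-dried.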

CV-1 = test: Induction of apoptosis in african green monkey CV1 cells assessed as DNA ladder formation at 10 to 60 uM after 24 hrs by DNA agarose gel electrophoresis; assay type: cell-based; details: chlorocebus aethiops, cv-1, 24 h; summary of the method: as §1
A549 [35] = test: Cytotoxicity against human A549 cells after 48 hrs by SRB assay; assay type: functional, cell-based; details: A549, 48 h
SF-295 [36] = test: Cytotoxicity against human SF295 cells at 30 uM after 48 hrs by SRB assay; assay type: functional; details: SF-295, 48 h, read-out: GI
HCT-15 [37] = test: Cytotoxicity against human HCT15 cells at 50 uM after 48 hrs by SRB assay; assay type: functional; details: HCT-15, 48 h, read-out: GI
HCT-15 [38] = test: Cytotoxicity against human HCT15 cells at 10 uM after 48 hrs by SRB assay; assay type: functional; details: HCT-15, 48 h, read-out: GI
A549 [39] = test: Cytotoxicity against human A549 cells at 50 uM after 48 hrs by SRB assay; assay type: functional; details: A549, 48 h, read-out: GI
HEp-2 [40] = test: Cytotoxicity against human Hep2 cells at 10 uM after 48 hrs by SRB assay; assay type: functional; details: HEp-2, 48 h, read-out: GI
THP-1 [41] = test: Inhibition of cell migration in human THP1 cells at 1 to 30 uM after 24 hrs by wound-healing assay; assay type: functional, cell-based; summary of the method: as §2
PC-3 [42] = test: Cytotoxicity against human PC3 cells at 30 uM after 48 hrs by SRB assay; assay type: functional; details: PC-3, 48 h, read-out: GI
HL-60 [43] = test: Induction of apoptosis in human HL60 cells assessed as DNA ladder formation at 5 uM after 6 hrs by DNA agarose gel electrophoresis; assay type: functional, cell-based
Summary of the method: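 HL-60 cells (2 × 10⁶/well/2 mL) were treated at 5 µM for 6 h, then pelleted and washed in PBS. DNA was extracted with phenol:chloroform:isoamyl alcohol and ethanol-precipitated. It was run on 1% agarose in TAE at 80 V for 1.5 h.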

Compound: C=C(C)[C@@H]1CC[C@]2(C(=O)O)CC[C@]3(C)[C@H](CC[C@@H]4[C@@]5(C)CC[C@H](OCc6cn(-c7ccccc7C#N)nn6)C(C)(C)[C@@H]5CC[C@]43C)[C@@H]12
- inhibition of growth at 50 µM (MCF7 [1]): 97%
- inhibition of growth at 30 µM (DU-145 [2]): 65%
- pIC50 (SF-295 [3]): 4.82
- inhibition of growth at 10 µM (SF-295 [4]): 45%
- Activity (HL-60 [5]): Dose-dependent effect
- MED (HL-60 [5]): 20 µM
- inhibition of growth at 30 µM (HCT-15 [6]): 61%
- inhibition of growth at 30 µM (HEp-2 [7]): 59%
- inhibition of growth at 10 µM (THP-1 [8]): 50%
- inhibition of growth at 30 µM (A549 [9]): 74%
- pIC50 (DU-145 [10]): 4.74
- pIC50 (HL-60 [11]): 5.60
- inhibition of growth at 10 µM (HL-60 [12]): 65%
- inhibition of growth at 10 µM (A549 [13]): 60%
- pIC50 (HCT-15 [14]): 4.70
- pIC50 (MCF7 [15]): 5.32
- inhibition of growth at 50 µM (SF-295 [16]): 71%
- pIC50 (THP-1 [17]): 5.35
- inhibition (THP-1 [18]): Active
- pIC50 (HEp-2 [19]): 4.92
- inhibition of growth at 10 µM (DU-145 [20]): 32%
- pIC50 (PC-3 [21]): 4.85
- inhibition of growth at 50 µM (DU-145 [22]): 84%
- inhibition of growth at 50 µM (HEp-2 [23]): 68%
- inhibition of growth at 30 µM (MCF7 [24]): 81%
- inhibition of growth at 30 µM (HL-60 [25]): 90%
- inhibition of growth at 50 µM (THP-1 [26]): 92%
- inhibition of growth at 10 µM (PC-3 [27]): 34%
- inhibition of growth at 50 µM (HL-60 [28]): 98%
- inhibition of growth at 30 µM (THP-1 [29]): 89%
- inhibition of growth at 10 µM (MCF7 [30]): 60%
- Activity (HL-60 [31]): Dose-dependent effect
- Activity (HL-60 [32]): Active
- inhibition of growth at 50 µM (PC-3 [33]): 86%
- inhibition (THP-1 [34]): Dose-dependent effect
- Activity (CV-1): Non-toxic
- pIC50 (A549 [35]): 5.30
- inhibition of growth at 30 µM (SF-295 [36]): 66%
- inhibition of growth at 50 µM (HCT-15 [37]): 89%
- inhibition of growth at 10 µM (HCT-15 [38]): 40%
- inhibition of growth at 50 µM (A549 [39]): 79%
- inhibition of growth at 10 µM (HEp-2 [40]): 45%
- inhibition (THP-1 [41]): Active
- inhibition of growth at 30 µM (PC-3 [42]): 71%

Compound: CC[C@@]1(O)C(=O)OCc2c1cc1n(c2=O)Cc2cc3ccccc3nc2-1
- Activity (HL-60 [43]): Active

Reference: ChEMBL document CHEMBL2380302, “Synthesis of 3-O-propargylated betulinic acid and its 1,2,3-triazoles as potential apoptotic agents” (Eur J Med Chem, 2013)
